Assay results taken from ChEMBL document CHEMBL1144441, “Identification of a novel cardenolide (2''-oxovoruscharin) from Calotropis procera and the hemisynthesis of novel derivatives displaying potent in vitro antitumor activities and high in vivo tolerance: structure-activity relationship analyses” (J Med Chem, 2005).

Experiments:
LNCaP = assay: In vitro cytotoxic activity against human LNCaP cancer cell lines after 3 days of culture; type: functional
How it was run: (§1)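 MTT overall-growth panel across 57 human cancer lines. Cells were plated for 24 h at 10 000–40 000 cells/mL, depending on cell type. Drugs were given at nine concentrations, 10^-9 to 10^-5 M in semilog steps, for 3 days. Absorbance was read at 570 nm with a 630 nm reference, in sextuplicate. Surviving cells are expressed as % of untreated control (100%).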

WiDr = assay: In vitro cytotoxic activity against human WiDr cancer cell lines after 3 days of culture; type: functional
How it was run: (§2)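 Human cancer cell lines, seeded 10 000–40 000 cells/mL and plated for 24 h, then exposed 72 h to nine drug concentrations from 10^-9 to 10^-5 M in semilog steps. Overall growth read by MTT reduction to formazan, absorbance at 570 nm (reference 630 nm). Sextuplicate wells; IC50 is the concentration reducing overall growth by 50% versus untreated control.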

ACHN = assay: In vitro cytotoxic activity against human ACHN cancer cell lines after 3 days of culture; type: functional; how it was run: as §1
PC-3 = assay: In vitro cytotoxic activity against human PC-3 cancer cell lines after 3 days of culture; type: functional; how it was run: as §1
[1] = In vitro cytotoxic activity against human Detroit 562 cancer cell lines after 3 days of culture; type: functional; how it was run: as §1
HCT-15 = assay: In vitro cytotoxic activity against human HCT-15 cancer cell lines after 3 days of culture; type: functional; how it was run: as §1
MIA PaCa-2 = assay: In vitro cytotoxic activity against human MiaPaca-2 cancer cell lines after 3 days of culture; type: functional; how it was run: as §1
[2] = In vitro cytotoxic activity against human SW1088 cancer cell lines after 3 days of culture; Activity expressed as log IC50; type: functional
How it was run: (§3)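 Adherent human cancer cell lines seeded at 10 000 to 40 000 cells/mL (depending on cell type) and left 24 h before treatment. Nine concentrations, 10^-9 to 10^-5 M in semilog steps, for 72 h. Growth measured by MTT reduction to formazan, absorbance 570 nm (reference 630 nm). Sextuplicate wells. IC50 is the concentration giving 50% lower overall growth than control.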

[3] = In vitro cytotoxic activity against human HT144 cancer cell lines after 3 days of culture; type: functional; how it was run: as §1
CAKI-2 = assay: In vitro cytotoxic activity against human CAKI-2 cancer cell lines after 3 days of culture; type: functional; how it was run: as §1
[4] = In vitro cytotoxic activity against human SK-LMS-1 cancer cell lines after 3 days of culture; type: functional; how it was run: as §1
MES-SA = assay: In vitro cytotoxic activity against human MES-SA cancer cell lines after 3 days of culture; type: functional; how it was run: as §1
U373 MG = assay: In vitro cytotoxic activity against human U-373MG cancer cell lines after 3 days of culture; type: functional, U-373MG ATCC; how it was run: as §2
HT-29 = assay: In vitro cytotoxic activity against human HT-29 cancer cell lines after 3 days of culture; type: functional; how it was run: as §1
DLD-1 = assay: In vitro cytotoxic activity against human DLD-1 cancer cell lines after 3 days of culture; type: functional; how it was run: as §1
[5] = In vitro cytotoxic activity against human 769-P cancer cell lines after 3 days of culture; type: functional; how it was run: as §1
[6] = In vitro cytotoxic activity against human Capan-2 cancer cell lines after 3 days of culture; type: functional; how it was run: as §1
LoVo = assay: In vitro cytotoxic activity against human LoVo cancer cell lines after 3 days of culture; type: functional; how it was run: as §1
MDA-MB-231 = assay: In vitro cytotoxic activity against human MDA-MB-231 cancer cell lines after 3 days of culture; type: functional; how it was run: as §1
T98G = assay: In vitro cytotoxic activity against human T98G cancer cell lines after 3 days of culture; type: functional; how it was run: as §2
Hs-578T = assay: In vitro cytotoxic activity against human Hs 578.T cancer cell lines after 3 days of culture; type: functional; how it was run: as §1
[7] = In vitro cytotoxic activity against human SW1783 cancer cell lines after 3 days of culture; Activity expressed as log IC50; type: functional; how it was run: as §3
H4 = assay: In vitro cytotoxic activity against human H4 cancer cell lines after 3 days of culture; Activity expressed as log IC50; type: functional; how it was run: as §3
[8] = In vitro cytotoxic activity against human C32 cancer cell lines after 3 days of culture; type: functional; how it was run: as §1
[9] = In vitro cytotoxic activity against human Hs 683 cancer cell lines after 3 days of culture; Activity expressed as log IC50; type: functional; how it was run: as §3
[10] = In vitro cytotoxic activity against human Hs 174.T cancer cell lines after 3 days of culture; type: functional; how it was run: as §1
[11] = In vitro cytotoxic activity against human Hs 729 cancer cell lines after 3 days of culture; type: functional; how it was run: as §1
T-24 = assay: In vitro cytotoxic activity against human T24 cancer cell lines after 3 days of culture; type: functional; how it was run: as §2
HT1197 = assay: In vitro cytotoxic activity against human HT1197 cancer cell lines after 3 days of culture; type: functional; how it was run: as §1
A204 = assay: In vitro cytotoxic activity against human A204 cancer cell lines after 3 days of culture; type: functional; how it was run: as §1
PANC-1 = assay: In vitro cytotoxic activity against human Panc-1 cancer cell lines after 3 days of culture; type: functional; how it was run: as §1
T47D = assay: In vitro cytotoxic activity against human T-47D cancer cell lines after 3 days of culture; type: functional; how it was run: as §2
HT-1080 = assay: In vitro cytotoxic activity against human HT1080 cancer cell lines after 3 days of culture; type: functional; how it was run: as §1
ZR-75-1 = assay: In vitro cytotoxic activity against human ZR-75-1 cancer cell lines after 3 days of culture; type: functional; how it was run: as §2
Malme-3M = assay: In vitro cytotoxic activity against human MALME-3M cancer cell lines after 3 days of culture; type: functional; how it was run: as §1
CFPAC-1 = assay: In vitro cytotoxic activity against human CFPAC-1 cancer cell lines after 3 days of culture; Activity expressed as log IC50; type: functional; how it was run: as §3
[12] = In vitro cytotoxic activity against human MCF7HTB-22 cancer cell lines after 3 days of culture; type: functional; how it was run: as §1
[13] = In vitro cytotoxic activity against human SCC-9 cancer cell lines after 3 days of culture; type: functional; how it was run: as §1
U-87 MG = assay: In vitro cytotoxic activity against human U87MG cancer cell lines after 3 days of culture; type: functional, U-87MG ATCC; how it was run: as §2
A498 = assay: In vitro cytotoxic activity against human A-498 cancer cell lines after 3 days of culture; type: functional; how it was run: as §1
[14] = In vitro cytotoxic activity against human SW948 cancer cell lines after 3 days of culture; type: functional; how it was run: as §2
[15] = In vitro cytotoxic activity against human SK-UT-1B cancer cell lines after 3 days of culture; type: functional; how it was run: as §2
SK-MEL-28 = assay: In vitro cytotoxic activity against human SKMEL-28 cancer cell lines after 3 days of culture; type: functional; how it was run: as §2
A-427 = assay: In vitro cytotoxic activity against human A427 cancer cell lines after 3 days of culture; type: functional; how it was run: as §1
[16] = In vitro cytotoxic activity against human AL-12T cancer cell lines after 3 days of culture; type: functional; how it was run: as §1
BT-20 = assay: In vitro cytotoxic activity against human BT-20 cancer cell lines after 3 days of culture; type: functional; how it was run: as §1
[17] = In vitro cytotoxic activity against human Su.86.86 cancer cell lines after 3 days of culture; type: functional; how it was run: as §2
[18] = In vitro cytotoxic activity against human […] cancer cell lines after 3 days of culture; type: functional; how it was run: as §1
FaDu = assay: In vitro cytotoxic activity against human FaDu cancer cell lines after 3 days of culture; type: functional; how it was run: as §1
BXPC-3 = assay: In vitro cytotoxic activity against human BxPC-3 cancer cell lines after 3 days of culture; type: functional; how it was run: as §1
[19] = In vitro cytotoxic activity against human Hs 766.T cancer cell lines after 3 days of culture; Activity expressed as log IC50; type: functional; how it was run: as §3
DU-145 = assay: In vitro cytotoxic activity against human DU145 cancer cell lines after 3 days of culture; type: functional; how it was run: as §1
786-0 = assay: In vitro cytotoxic activity against human 786-O cancer cell lines after 3 days of culture; type: functional; how it was run: as §1
[20] = In vitro cytotoxic activity against human G361 cancer cell lines after 3 days of culture; type: functional; how it was run: as §1
A549 = assay: In vitro cytotoxic activity against human A549 cancer cell lines after 3 days of culture; type: functional; how it was run: as §1

`CCc1c2c(nc3ccc(O)cc13)-c1cc3c(c(=O)n1C2)COC(=O)[C@]3(O)CC` [7-ETHYL-10-HYDROXYCAMPTOTHECIN] gave a Log IC50 (LNCaP) of -5.5, a Log IC50 (WiDr) of -6.6 and a Log IC50 (ACHN) of -8.3. The Log IC50 (PC-3) was -6.7, the Log IC50 [1] was -8 and the Log IC50 (HCT-15) was -7.1. The Log IC50 (MIA PaCa-2) was -6.6, the Log IC50 [2] was -5.4 and the Log IC50 [3] was -7.6. The Log IC50 (CAKI-2) was -5.3, the Log IC50 [4] was -6.4 and the Log IC50 (MES-SA) was -7.1. It also gave a Log IC50 (U373 MG) of -9, a Log IC50 (HT-29) of -7.5 and a Log IC50 (DLD-1) of -6.8. The Log IC50 [5] was -7.9, the Log IC50 [6] was -6.3 and the Log IC50 (LoVo) was -6.4. For the same compound, the Log IC50 (MDA-MB-231) was -5.3, the Log IC50 (T98G) was -7.3 and the Log IC50 (Hs-578T) was -6.3. For the same compound, the Log IC50 [7] was -7.3, the Log IC50 (H4) was -6.5 and the Log IC50 [8] was -8.7. The Log IC50 [9] was -7, the Log IC50 [10] was -6.9 and the Log IC50 [11] was -7.3. For the same compound, the Log IC50 (T-24) was -8.2, the Log IC50 (HT1197) was -5 and the Log IC50 (A204) was -7.7. It also gave a Log IC50 (PANC-1) of -5.1, a Log IC50 (T47D) of -7.3 and a Log IC50 (HT-1080) of -7.3. It also gave a Log IC50 (ZR-75-1) of -7.4, a Log IC50 (Malme-3M) of -5.2 and a Log IC50 (CFPAC-1) of -8.3. For the same compound, the Log IC50 [12] was -7.5, the Log IC50 [13] was -6.1 and the Log IC50 (U-87 MG) was -8.1. For the same compound, the Log IC50 (A498) was -6.9, the Log IC50 [14] was -7.7 and the Log IC50 [15] was -9. The Log IC50 (SK-MEL-28) was -7.3, the Log IC50 (A-427) was -9 and the Log IC50 [16] was -6.1. The Log IC50 (BT-20) was -6.5, the Log IC50 [17] was -6.5 and the Log IC50 [18] was -9. For the same compound, the Log IC50 (FaDu) was -8.9, the Log IC50 (BXPC-3) was -7.1 and the Log IC50 [19] was -5.6. It also gave a Log IC50 (DU-145) of -9, a Log IC50 (786-0) of -8.3 and a Log IC50 [20] of -5.6. It also gave a Log IC50 (A549) of -7.4.
